This is an account of results in ChEMBL document CHEMBL1128250, “Structure-activity studies of 2,3,4,4a,5,9b-hexahydroindeno[1,2-c]pyridines as antispermatogenic agents for male contraception” (1995).

Several values for one entry are separate records, joined by “and”; a condition that tells them apart may be missing. Equal values may be shown once.

In assay [1] the test system is Mus musculus. The assay is described as follows: Tested for its effect on spermatogenic index 3 days after single oral dose (90 mg/kg),. The format is functional. The gist of the method: (§1)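 CD-1 outbred Swiss albino male mice, 5 per dose, single gavage on day 0 at 10 mL/kg. Vehicle was 0.15 M acetate buffer pH 5, ethanol/Tween-20/water (3:7:90), or 1% Tween-20 in water. CO2 euthanasia 72 h later. Testes weighed and histologically scored (spermatogenic index 0–6). Values are % reduction versus the assay's vehicle control. Positive control was 30 mg/kg of the parent compound. Significance by Dunnett's one-tailed t-test, p < 0.05.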

For assay [2], the system named is Mus musculus. The assay is described as follows: Effect on right testes weight single oral dose of 30 mg/kg was given and the change after 14 hr of dosing was observed. The format is functional, Testis. The method in brief:
(§2)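 Male CD-1 outbred Swiss albino mice, single oral gavage in acetate buffer pH 5 (10 mL/kg), 3, 10 or 30 mg/kg, plus vehicle control. Killed on day 1, 3 or 14 after dosing (times are days, not hours). Testes removed, right and left weighed separately, sectioned for histology and scored on a 0–6 spermatogenic index. Body weight change recorded. Mean ± SEM, n = 5; p < 0.05 versus control.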

The subject of assay [3] is Mus musculus. The assay is described as follows: Effect on spermatogenic index single oral dose of 3 mg/kg was given and the change after 1 hr of dosing was observed. The format is functional. The method in brief: as §2
The subject of assay [4] is Mus musculus. The assay is described as follows: Tested for its effect on testes weight 3 days after single oral dose (30 mg/kg). The class given is functional, Testis. The method in brief:
as §1

For assay [5], the system named is Mus musculus. The assay is described as follows: Tested for its effect on spermatogenic index 3 days after single oral dose (10 mg/kg). The class given is functional. The method in brief: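 Male CD-1 (ICR) mice, 7 weeks old on arrival, 5 per dose, single gavage of 10 mL/kg on day 0. Vehicle was 0.15 M acetate buffer pH 5, ethanol/Tween-20/water 3:7:90, or 1% Tween-20. Mice were killed with CO2 at 72 h and testes weighed and scored for spermatogenic index (0–6 scale). Results are % reduction versus the vehicle control. Dunnett's one-tailed t-test.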

The subject of assay [6] is Mus musculus. The assay is described as follows: Tested for its effect on mouse testes weight 3 days after single oral dose (30 mg/kg). The format is functional, Testis. The method in brief:
as §1

The subject of assay [7] is Mus musculus. The assay is described as follows: Effect on right testes weight single oral dose of 10 mg/kg was given and the change after 1 hr of dosing was observed. The class given is functional, Testis. The method in brief:
as §2

Assay [8] relates to Mus musculus. The assay is described as follows: Effect on left testes body weight single oral dose of 3 mg/kg was given and the change after 14 hr of dosing was observed. The class given is functional, Testis. The method in brief: as §2
The subject of assay [9] is Mus musculus. The assay is described as follows: Effect on right testes weight single oral dose of 30 mg/kg was given and the change after 3 hr of dosing was observed. The format is functional, Testis. The method in brief:
as §2

For assay [10], the species on record is Mus musculus. The assay is described as follows: Tested for its effect on spermatogenic index 3 days after single sub cutaneous dose. The format is functional. The method in brief:
(§3)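 CD-1 outbred Swiss albino male mice, 5 per dose, single subcutaneous injection on day 0 at 10 mL/kg in ethanol/Tween-20/water (3:7:90). Killed 72 h later. Testes weighed and scored for spermatogenic index (0–6). Results are % reduction versus vehicle control. Each assay included a 30 mg/kg positive control. Dunnett's one-tailed t-test, p < 0.05. Oral versus sc route compared by ANOVA.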

The test system of assay [11] is Mus musculus. The assay is described as follows: Effect on spermatogenic index single oral dose of 30 mg/kg was given and the change after 14 hr of dosing was observed. The format is functional. The gist of the method: as §2
Assay [12] concerns Mus musculus. The assay is described as follows: Effect on right testes body weight single oral dose of 10 mg/kg was given and the change after 14 h of dosing was observed. The format is functional, Testis. The gist of the method:
as §2

Assay [13] deals with Mus musculus. The assay is described as follows: Effect on right testes weight single oral dose of 3 mg/kg was given and the change after 1 hr of dosing was observed. Data are given as mean +/- SEM (N=5), P<0.05, compared to control. The class given is functional, Testis. The gist of the method: as §2
The test system of assay [14] is Mus musculus. The assay is described as follows: Effect on right testes weight single oral dose of 3 mg/kg was given and the change after 3 hr of dosing was observed. The format is functional, Testis. The method in brief:
as §2

The subject of assay [15] is Mus musculus. The assay is described as follows: Effect on right testes weight asingle oral dose of 3 mg/kg was given and the change after 14 hr of dosing was observed. The class given is functional, Testis. The method in brief:
as §2

The test system of assay [16] is Mus musculus. The assay is described as follows: Tested for its effect on testes weight 3 days after single sub cutaneous dose (10 mg/kg). The format is functional, Testis. The gist of the method:
as §3

Turning to `CCN1CC[C@H]2[C@H](c3ccc(C)cc3)c3cc(C)ccc3[C@H]2C1.Cl`, the Reduction was 5% in assay [1]; 10% in assay [4]; 31% in [5]; 24% in [6]; 0% in assay [10]; -11% in assay [16]. Further, the Testes weight in assay [2] was 49.4 mg and 47.1 mg; in assay [7] it was 88.2 mg; in [8], 119.3 mg; in assay [9] it was 81 mg; in [12], 104.8 mg; in assay [13] it was 104.9 mg. Further, the Testes weight worked out at 112.6 mg in assay [14] and 126.5 mg in assay [15]. Moreover, the Spermatogenic index in assay [3] worked out at 6; in [7] it was 4; in assay [11], 1.7.
